Measured values: paper PMC5115981 (Cancer chemotherapy and pharmacology, 2016)

Legend:
mice [1] = assay: Single dose IV toxicity study in mice; assay type: in vivo, mouse; details: single IV dose 4 mg/kg
Summary of the method: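 Male and female heterozygous Foxn1nu/Foxn1+ mice, 5 per group, fasted overnight. Single 4 mg/kg IV tail-vein dose from a 0.4 mg/mL solution in 10% Solutol HS15 in sterile water (0.01 ml/g), alongside vehicle-treated mice. Body weights and clinical signs followed over 14 days, then necropsy for gross pathology. The dose tested was capped by maximum solubility.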

mice [2] = assay: Multiple dose; assay type: in vivo, mouse; details: IV daily for 5 days at 4, 2.7, 1.3 mg/kg, female mice
Summary of the method: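 Female heterozygous Foxn1nu/Foxn1+ mice, 5 per group, fasted overnight before dosing. Test compound given IV by lateral tail vein daily for 5 days, in 10% Solutol HS15 in sterile water at 0.01 ml/g body weight; a vehicle group was included. Body weights tracked before, during and after dosing over a 14 day observation period, followed by necropsy for gross pathology.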

COc1ccc(C2=Nn3c(nnc3-c3cc(-c4ccc(Cl)cc4)n[nH]3)SC2C)cc1 (stereo not drawn) [UPCDC-10205, 3-(3-(4-chlorophenyl)-1H-pyrazole-5-yl)-6-(4-methoxyphenyl)-7-methyl-7H-[1,2,4]triazolo[3,4-b][1,3,4]thiadiazine]
clinical appearance after single dose (mice [1]; male and female mice, 14 day observation, 4 mg/kg): not toxic | gross pathology upon necropsy after single dose (mice [1]; necropsy after 14 day observation): no gross pathology was detected | body weight after single dose (mice [1]; within first 24 h after injection): no apparent weight loss | body weights vs vehicle control group, multiple dose (mice [2]): no statistical differences | gross pathology upon necropsy, multiple dose (mice [2]): no signs of gross pathology | signs or symptoms of toxicity, multiple dose (mice [2]; 14 day observation): not toxic
